Laboratory results reported in ChEMBL document CHEMBL1149835, “Citrinin dimers from the halotolerant fungus Penicillium citrinum B-57” (J Nat Prod, 2008).

Legend:
[1] = tested on: Radical scavenging activity; test: Antioxidant activity assessed as DPPH free radical scavenging activity after 30 mins; assay type: functional
Summary of the method: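 DPPH dissolved in MeOH; 160 µL of reaction mixture containing test sample combined with 40 µL DPPH solution, kept in the dark 30 min. Absorbance read at 520 nm and percent inhibition calculated. IC50 (µM giving 50% inhibition of DPPH radical) derived from the log-dose inhibition curve. L-ascorbic acid served as positive control.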

A549 = test: Cytotoxicity against human A549 cells after 24 hrs by SRB assay; assay type: functional, cell-based; conditions: A549, 24 h
Summary of the method: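 SRB method: cells plated at 2 × 10^5 cells/mL, then test solutions in MeOH added and cultured a further 24 h. Cells fixed with 12% trichloroacetic acid, stained with 0.4% SRB, absorbance read at 515 nm. IC50 (concentration inhibiting proliferation 50%) calculated from the linear portion of log dose-response curves; paclitaxel positive control.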

P388 = test: Cytotoxicity against mouse P388 cells after 72 hrs by MTT assay; assay type: functional, cell-based; conditions: P388, 72 h
Summary of the method: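 P388 and HL-60 cells seeded at 5 × 10^4 cells/mL and pre-incubated 24 h. Test solutions in MeOH added, then 72 h exposure. MTT (5 mg/mL solution) added for 4 h, formazan dissolved in DMSO, absorbance read at 540 nm. IC50 taken from the linear part of log dose-response curves. Paclitaxel as positive control.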

HL-60 = test: Cytotoxicity against human HL60 cells after 72 hrs by MTT assay; assay type: functional, cell-based; conditions: HL-60, 72 h
Bel-7402 = test: Cytotoxicity against human Bel7402 cells after 24 hrs by SRB assay; assay type: functional, cell-based; conditions: Bel-7402, 24 h
[2] = Cytotoxicity against mouse NS1 cells; assay type: functional

SMILES: Cc1c(O)c2c(c3c1[C@H](C)[C@@H](C)O3)Oc1cc(O)c(C)c3c1[C@H]2O[C@H](C)[C@H]3C [PENICITRINOL A]
- IC50 [1]: 26.8 µM

SMILES: Cc1cc(O)c(C)c(O)c1C
- IC50 [1]: 3.8 µM

SMILES: Cc1c(O)c(C(=O)O)c(O)c2c1[C@H](C)[C@@H](C)OC2=O [DIHYDROCITRINONE]
- IC50 [1]: > 1000 µM

SMILES: Cc1c([C@H](C)[C@H](C)O)c(O)c2oc3cc(=O)c(C)c4c-3c(c2c1O)O[C@H](C)[C@H]4C [PENNICITRINONE C]
- IC50 [1]: 55.3 µM
- IC50 (A549): > 50 µM
- IC50 (P388): > 50 µM
- IC50 (HL-60): > 50 µM
- IC50 (Bel-7402): > 50 µM

SMILES: Cc1cc(O)cc(O)c1 [ORCINOL]
- IC50 [1]: 0.8 µM

SMILES: Cc1c(O)c(C(=O)O)c(O)c2c1[C@H](C)[C@@H](C)OC2 [DIHYDROCITRININ]
- IC50 [1]: 123 µM

SMILES: CC1=C2C(=CO[C@H](C)[C@H]2C)C(O)=C(C(=O)O)C1=O [CITRININ]
- IC50 [1]: 160 µM

SMILES: CO[C@@]12O[C@H](C)[C@@H](C)C1=C(C)C(=O)C1=C2Oc2cc(O)c(C)c3c2[C@H]1O[C@H](C)[C@H]3C [PENICITRINOL B]
- IC50 [1]: 291 µM
- IC50 (A549): > 50 µM
- IC50 (P388): > 50 µM
- IC50 (HL-60): > 50 µM
- IC50 (Bel-7402): > 50 µM

SMILES: CC(=O)O[C@H]1C(=O)[C@@]2(C)[C@H]([C@H](OC(=O)c3ccccc3)[C@]3(O)C[C@H](OC(=O)[C@H](O)[C@@H](NC(=O)c4ccccc4)c4ccccc4)C(C)=C1C3(C)C)[C@]1(OC(C)=O)CO[C@@H]1C[C@@H]2O [PACLITAXEL]
- IC50 (A549): 0.93 µM

SMILES: Cc1c([C@H](C)[C@@H](C)O)cc(O)c(C(=O)O)c1O [PHENOL A ACID]
- IC50 [1]: 796 µM

SMILES: Cc1c2c(c3oc4cc(=O)c(C)c5c-4c(c3c1O)O[C@H](C)[C@H]5C)O[C@H](C)[C@H]2C [DICITRININ A]
- IC50 [1]: 10.6 µM
- LD99 [2]: 6.3 µg/mL

SMILES: O=C1O[C@H]([C@@H](O)CO)C(O)=C1O [ASCORBIC ACID]
- IC50 [1]: 22.7 µM

SMILES: CC1=C([C@H](C)[C@@H](C)OC=O)C(=O)C2=C(C1=O)[C@@H]1O[C@H](C)[C@@H](C)c3c(C)c(O)cc(c31)O2 [CITRININ H1]
- IC50 [1]: 58.7 µM

SMILES: Cc1c(O)c(C)c2c(c1O)C(=O)OC(C)(O)C2 (centres undefined) [SCLEROTININ B]
- IC50 [1]: > 1000 µM

SMILES: Cc1c(O)cc(O)cc1[C@H](C)[C@@H](C)O [PHENOL A]
- IC50 [1]: 22.5 µM
